Source: ChEMBL document CHEMBL3351355, “Structure-affinity/activity relationships of 1,4-dioxa-spiro[4.5]decane based ligands at α1 and 5-HT1A receptors” (Eur J Med Chem, 2014)

Tests used:
[1] = target: T1, 5-hydroxytryptamine receptor 1A (Homo sapiens) (UniProt P08908); assay: Agonist activity at human recombinant 5-HT1A receptor expressed in HeLa cells after 30 mins by [35S]GTPgammaS binding assay; format: functional, cell-based
T1 sequence (whole entry): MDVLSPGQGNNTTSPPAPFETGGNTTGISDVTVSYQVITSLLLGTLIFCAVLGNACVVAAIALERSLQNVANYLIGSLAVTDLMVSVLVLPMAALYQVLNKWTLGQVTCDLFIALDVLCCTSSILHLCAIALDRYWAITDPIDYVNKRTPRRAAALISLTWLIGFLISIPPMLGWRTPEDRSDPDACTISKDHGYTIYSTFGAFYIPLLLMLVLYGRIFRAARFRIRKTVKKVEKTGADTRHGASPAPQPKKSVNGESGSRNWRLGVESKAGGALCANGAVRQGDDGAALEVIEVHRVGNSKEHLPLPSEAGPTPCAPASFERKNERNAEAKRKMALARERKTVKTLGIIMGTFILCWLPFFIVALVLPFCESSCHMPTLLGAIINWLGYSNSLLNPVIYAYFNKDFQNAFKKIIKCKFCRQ
Procedure, shortened: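 HeLa membranes expressing human 5-HT1A (50–70 µg protein) in 20 mM HEPES, 3 mM MgSO4, 120 mM NaCl pH 7.4 with 30 µM GDP; test drug 0.01 nM–10 µM, 20 min at 30 °C, then 200 pM [35S]GTPγS for 30 min at 30 °C. Nonspecific with 10 µM GTPγS; filtration and scintillation counting. Emax as % of maximal 8-OH-DPAT stimulation; pD2 = −log EC50.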

[2] = target: T2, 5-hydroxytryptamine receptor 1A (Homo sapiens, UniProt P08908); assay: Displacement of [3H]8-OH-DPAT from human recombinant 5-HT1A receptor expressed in HeLa cells after 30 mins by liquid scintillation counting; format: cell-based
T2 sequence (P08908 whole entry): T1 sequence (whole entry)
Procedure, shortened: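 HeLa cells stably carrying genomic clone G-21 were grown in DMEM with 10% FCS, then lysed in Tris/EDTA pH 7.4. Membranes (80–90 µg protein) were incubated in 50 mM Tris, 2.5 mM MgCl2, 10 µM pargyline, pH 7.4, with 1 nM [3H]8-OH-DPAT and competitor (1 pM–1 µM) for 30 min at 30 °C, in triplicate. Nonspecific binding with 10 µM 5-HT. pKi from 2–3 experiments.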

[3] = target: T1, 5-hydroxytryptamine receptor 1A (Homo sapiens); assay: Agonist activity at human recombinant 5-HT1A receptor expressed in HeLa cells after 30 mins by [35S]GTPgammaS binding assay relative to control; format: functional, cell-based
Procedure, shortened: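 HeLa membranes (50–70 µg protein) in 20 mM HEPES, 3 mM MgSO4, 120 mM NaCl, pH 7.4, preincubated 20 min at 30 °C with 30 µM GDP and drug (0.01 nM–10 µM), then 200 pM [35S]GTPγS added for 30 min at 30 °C. Nonspecific binding with 10 µM GTPγS. Filtration and scintillation counting. Data expressed as % increase over basal, 8-OH-DPAT maximum = 100%. Emax and pD2 derived.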

[4] = target: T3, Alpha-1D adrenergic receptor (Homo sapiens, UniProt P25100); assay: Displacement of [3H]prazosin from human recombinant alpha1D adrenoceptor expressed in CHO cells after 30 mins by liquid scintillation counting; format: cell-based
T3 sequence (P25100 whole entry): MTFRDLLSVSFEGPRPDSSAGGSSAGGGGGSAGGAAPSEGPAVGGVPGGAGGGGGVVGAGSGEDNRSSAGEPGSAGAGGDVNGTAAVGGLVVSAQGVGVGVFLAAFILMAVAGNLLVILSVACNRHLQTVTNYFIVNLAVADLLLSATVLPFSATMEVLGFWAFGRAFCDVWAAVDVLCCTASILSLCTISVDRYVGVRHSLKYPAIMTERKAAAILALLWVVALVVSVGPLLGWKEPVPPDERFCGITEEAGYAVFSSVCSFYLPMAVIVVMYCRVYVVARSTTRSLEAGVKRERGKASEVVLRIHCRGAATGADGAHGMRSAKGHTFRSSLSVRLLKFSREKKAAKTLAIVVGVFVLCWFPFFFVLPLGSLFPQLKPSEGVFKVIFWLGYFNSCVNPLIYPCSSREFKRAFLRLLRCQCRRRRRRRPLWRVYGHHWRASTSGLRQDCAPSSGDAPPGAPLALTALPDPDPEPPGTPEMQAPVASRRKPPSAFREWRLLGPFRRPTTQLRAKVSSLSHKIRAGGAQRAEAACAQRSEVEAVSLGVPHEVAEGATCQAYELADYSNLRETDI
Procedure, shortened: (§1)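 CHO cells were stably transfected by electroporation with each human α1 subtype. Membranes (70 µg protein) were incubated in 50 mM Tris pH 7.4 with 0.1–0.4 nM [3H]prazosin and competitor (1 pM–1 µM) for 30 min at 25 °C. Nonspecific binding with 10 µM tamsulosin. Filtration and scintillation counting. pKi from 2–3 experiments in duplicate.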

[5] = target: T4, Alpha-1B adrenergic receptor (Homo sapiens, UniProt P35368); assay: Displacement of [3H]prazosin from human recombinant alpha1B adrenoceptor expressed in CHO cells after 30 mins by liquid scintillation counting; format: cell-based; procedure, shortened: as §1
T4 sequence (P35368 whole entry): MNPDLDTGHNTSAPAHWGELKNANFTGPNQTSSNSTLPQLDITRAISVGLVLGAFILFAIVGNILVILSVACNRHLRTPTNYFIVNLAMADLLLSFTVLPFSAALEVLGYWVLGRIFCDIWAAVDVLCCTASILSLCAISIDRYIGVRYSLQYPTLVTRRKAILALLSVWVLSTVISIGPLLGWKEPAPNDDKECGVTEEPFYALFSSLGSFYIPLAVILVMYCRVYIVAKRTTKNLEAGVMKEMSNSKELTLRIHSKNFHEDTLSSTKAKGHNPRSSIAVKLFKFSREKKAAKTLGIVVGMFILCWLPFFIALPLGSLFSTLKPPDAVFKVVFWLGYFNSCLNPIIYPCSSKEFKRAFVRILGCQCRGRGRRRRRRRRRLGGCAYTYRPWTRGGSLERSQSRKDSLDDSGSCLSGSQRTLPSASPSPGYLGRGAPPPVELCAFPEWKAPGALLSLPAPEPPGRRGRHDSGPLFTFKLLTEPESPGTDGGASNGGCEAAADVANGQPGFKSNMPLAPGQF

pD2 [1]: 8.13
Ki [2]: 117 nM
Emax [3]: 139%
Ki [4]: 42.7 nM
Ki [5]: 479 nM
SMILES: COc1ccccc1N1CCN(CC2COC3(CC[S+]([O-])CC3)O2)CC1 (stereo not given)
